From ChEMBL document CHEMBL5247575 (J Med Chem, 2018)

test system: Klebsiella pneumoniae; assay: Synergistic antibacterial activity against Klebsiella pneumoniae 11978 producing OXA-48 assessed as cefepime MIC at 4 ug/ml by broth microdilution method; format: functional; settings: dose 4 µg/ml
Method in brief: (§1)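 Broth microdilution per CLSI guidelines, using custom frozen panels. […] Each partner drug was also tested alone. MICs were run in triplicate and the modal value is reported.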

| SMILES | MIC |
| --- | --- |
| O.O=C(NC1CCNCC1)[C@@H]1CC[C@@H]2CN1C(=O)N2OS(=O)(=O)O [RELEBACTAM] | 2 µg/mL |

test system: Escherichia coli; assay: Synergistic antibacterial activity against Escherichia coli DH10B transfected with pBC SK (-) PDC-3 assessed as cefepime MIC at 4 ug/ml by broth microdilution method; format: functional; settings: dose 4 µg/ml; method in brief: as §1

| SMILES | MIC |
| --- | --- |
| O.O=C(NC1CCNCC1)[C@@H]1CC[C@@H]2CN1C(=O)N2OS(=O)(=O)O [RELEBACTAM] | ≤ 0.12 µg/mL |

test system: Acinetobacter baumannii; assay: Synergistic antibacterial activity against Acinetobacter baumannii PR363 producing OXA-23 assessed as cefepime MIC at 4 ug/ml by broth microdilution method; format: functional; settings: dose 4 µg/ml

| SMILES | MIC |
| --- | --- |
| O.O=C(NC1CCNCC1)[C@@H]1CC[C@@H]2CN1C(=O)N2OS(=O)(=O)O [RELEBACTAM] | 16 µg/mL |

test system: Acinetobacter baumannii; assay: Synergistic antibacterial activity against Acinetobacter baumannii PR319 producing OXA-23/24/40 assessed as meropenem MIC at 4 ug/ml by broth microdilution method; format: functional; settings: dose 4 µg/ml

| SMILES | MIC |
| --- | --- |
| O.O=C(NC1CCNCC1)[C@@H]1CC[C@@H]2CN1C(=O)N2OS(=O)(=O)O [RELEBACTAM] | > 16 µg/mL |

test system: Pseudomonas aeruginosa; assay: Antibacterial activity against Pseudomonas aeruginosa CL232 by broth microdilution method; format: functional; settings: not given

| SMILES | MIC |
| --- | --- |
| O.O=C(NC1CCNCC1)[C@@H]1CC[C@@H]2CN1C(=O)N2OS(=O)(=O)O [RELEBACTAM] | > 16 µg/mL |

test system: Klebsiella pneumoniae; assay: Synergistic antibacterial activity against Klebsiella pneumoniae 972/1910 producing KPC-3 assessed as meropenem MIC at 4 ug/ml by broth microdilution method; format: functional; settings: dose 4 µg/ml

| SMILES | MIC |
| --- | --- |
| O.O=C(NC1CCNCC1)[C@@H]1CC[C@@H]2CN1C(=O)N2OS(=O)(=O)O [RELEBACTAM] | ≤ 0.12 µg/mL |

test system: Escherichia coli; assay: Antibacterial activity against Escherichia coli DH10B transfected with pBR322-catI-KPC-2 by broth microdilution method; format: functional; settings: not given

| SMILES | MIC |
| --- | --- |
| O.O=C(NC1CCNCC1)[C@@H]1CC[C@@H]2CN1C(=O)N2OS(=O)(=O)O [RELEBACTAM] | > 16 µg/mL |

test system: Klebsiella pneumoniae; assay: Synergistic antibacterial activity against Klebsiella pneumoniae CAV 1636 producing OXA-181 assessed as cefepime MIC at 4 ug/ml by broth microdilution method; format: functional; settings: dose 4 µg/ml

| SMILES | MIC |
| --- | --- |
| O.O=C(NC1CCNCC1)[C@@H]1CC[C@@H]2CN1C(=O)N2OS(=O)(=O)O [RELEBACTAM] | 4 µg/mL |

test system: Klebsiella pneumoniae; assay: Synergistic antibacterial activity against Klebsiella pneumoniae 11978 producing OXA-48 assessed as meropenem MIC at 4 ug/ml by broth microdilution method; format: functional; settings: dose 4 µg/ml; method in brief: as §1

| SMILES | MIC |
| --- | --- |
| O.O=C(NC1CCNCC1)[C@@H]1CC[C@@H]2CN1C(=O)N2OS(=O)(=O)O [RELEBACTAM] | > 16 µg/mL |

test system: Pseudomonas aeruginosa; assay: Synergistic antibacterial activity against Pseudomonas aeruginosa 839 assessed as meropenem MIC at 4 ug/ml by broth microdilution method; format: functional; settings: dose 4 µg/ml

| SMILES | MIC |
| --- | --- |
| O.O=C(NC1CCNCC1)[C@@H]1CC[C@@H]2CN1C(=O)N2OS(=O)(=O)O [RELEBACTAM] | 1 µg/mL |

test system: Bacteria; assay: Inhibition of bacteria ADC-7 assessed as half life using nitrocefin as substrate; settings: not given

| SMILES | T1/2 |
| --- | --- |
| O.O=C(NC1CCNCC1)[C@@H]1CC[C@@H]2CN1C(=O)N2OS(=O)(=O)O [RELEBACTAM] | 39 min |

test system: Klebsiella pneumoniae; assay: Synergistic antibacterial activity against Klebsiella pneumoniae 440/1360 producing KPC-2 assessed as cefepime MIC at 4 ug/ml by broth microdilution method; format: functional; settings: dose 4 µg/ml; method in brief: as §1

| SMILES | MIC |
| --- | --- |
| O.O=C(NC1CCNCC1)[C@@H]1CC[C@@H]2CN1C(=O)N2OS(=O)(=O)O [RELEBACTAM] | 1 µg/mL |

test system: Klebsiella pneumoniae; assay: Synergistic antibacterial activity against Klebsiella pneumoniae 440/1360 producing KPC-2 assessed as meropenem MIC at 4 ug/ml by broth microdilution method; format: functional; settings: dose 4 µg/ml; method in brief: as §1

| SMILES | MIC |
| --- | --- |
| O.O=C(NC1CCNCC1)[C@@H]1CC[C@@H]2CN1C(=O)N2OS(=O)(=O)O [RELEBACTAM] | ≤ 0.12 µg/mL |

test system: Klebsiella pneumoniae; assay: Synergistic antibacterial activity against Klebsiella pneumoniae 1108/1989 producing KPC-3 assessed as meropenem MIC at 4 ug/ml by broth microdilution method; format: functional; settings: dose 4 µg/ml; method in brief: as §1

| SMILES | MIC |
| --- | --- |
| O.O=C(NC1CCNCC1)[C@@H]1CC[C@@H]2CN1C(=O)N2OS(=O)(=O)O [RELEBACTAM] | ≤ 0.12 µg/mL |

test system: Acinetobacter baumannii; assay: Synergistic antibacterial activity against Acinetobacter baumannii PR408 producing OXA-24/40 assessed as cefepime MIC at 4 ug/ml by broth microdilution method; format: functional; settings: dose 4 µg/ml

| SMILES | MIC |
| --- | --- |
| O.O=C(NC1CCNCC1)[C@@H]1CC[C@@H]2CN1C(=O)N2OS(=O)(=O)O [RELEBACTAM] | 16 µg/mL |

test system: Klebsiella pneumoniae; assay: Synergistic antibacterial activity against Klebsiella pneumoniae 1084/1957 producing KPC-3 assessed as meropenem MIC at 4 ug/ml by broth microdilution method; format: functional; settings: dose 4 µg/ml; method in brief: as §1

| SMILES | MIC |
| --- | --- |
| O.O=C(NC1CCNCC1)[C@@H]1CC[C@@H]2CN1C(=O)N2OS(=O)(=O)O [RELEBACTAM] | ≤ 0.12 µg/mL |

test system: Pseudomonas aeruginosa; assay: Synergistic antibacterial activity against Pseudomonas aeruginosa 776 assessed as meropenem MIC at 4 ug/ml by broth microdilution method; format: functional; settings: dose 4 µg/ml

| SMILES | MIC |
| --- | --- |
| O.O=C(NC1CCNCC1)[C@@H]1CC[C@@H]2CN1C(=O)N2OS(=O)(=O)O [RELEBACTAM] | > 16 µg/mL |

test system: Klebsiella pneumoniae; assay: Synergistic antibacterial activity against Klebsiella pneumoniae 977/1916 producing KPC-3 assessed as cefepime MIC at 4 ug/ml by broth microdilution method; format: functional; settings: dose 4 µg/ml

| SMILES | MIC |
| --- | --- |
| O.O=C(NC1CCNCC1)[C@@H]1CC[C@@H]2CN1C(=O)N2OS(=O)(=O)O [RELEBACTAM] | 0.25 µg/mL |

test system: Klebsiella pneumoniae; assay: Synergistic antibacterial activity against Klebsiella pneumoniae 776/1742 producing KPC-2 assessed as cefepime MIC at 4 ug/ml by broth microdilution method; format: functional; settings: dose 4 µg/ml

| SMILES | MIC |
| --- | --- |
| O.O=C(NC1CCNCC1)[C@@H]1CC[C@@H]2CN1C(=O)N2OS(=O)(=O)O [RELEBACTAM] | 1 µg/mL |

test system: Klebsiella pneumoniae; assay: Synergistic antibacterial activity against Klebsiella pneumoniae 1398/2291 producing KPC-3 assessed as cefepime MIC at 4 ug/ml by broth microdilution method; format: functional; settings: dose 4 µg/ml; method in brief: as §1

| SMILES | MIC |
| --- | --- |
| O.O=C(NC1CCNCC1)[C@@H]1CC[C@@H]2CN1C(=O)N2OS(=O)(=O)O [RELEBACTAM] | ≤ 0.12 µg/mL |

test system: Klebsiella pneumoniae; assay: Synergistic antibacterial activity against Klebsiella pneumoniae 660/1568 producing KPC-3 assessed as cefepime MIC at 4 ug/ml by broth microdilution method; format: functional; settings: dose 4 µg/ml; method in brief: as §1

| SMILES | MIC |
| --- | --- |
| O.O=C(NC1CCNCC1)[C@@H]1CC[C@@H]2CN1C(=O)N2OS(=O)(=O)O [RELEBACTAM] | 0.25 µg/mL |
